Source: ChEMBL document CHEMBL1138683 (J Med Chem, 2004)

How the values were obtained:
Mus musculus [1] = experiment: Anti convulsant activity administered intra peritoneally to mouse at maximal electroshock test at 4 hr after the drug administered with dose of 100 mg/kg; 0/3= No of animals protected /No of animals tested; format: functional
Mus musculus [2] = experiment: Anti convulsant activity administered intra peritoneally to mouse for subcutaneous metrazol test at 4 hr after the drug administered with dose of 30 mg/kg; 0/1= No of animals protected /No of animals tested; format: functional; settings: route intraperitoneal
Mus musculus [3] = experiment: Anti convulsant activity administered intra peritoneally to mouse for subcutaneous metrazol test at 0.5 hr with dose of 30 mg/kg; 0/1= No of animals protected /No of animals tested; format: functional
Mus musculus [4] = experiment: Anti convulsant activity administered intra peritoneally to mouse for subcutaneous metrazol test at 0.5 h with dose of 300 mg/kg; 0/1= No of animals protected /No of animals tested; format: functional
[5] = Anti convulsant activity administered intra peritoneally to mouse for toxicity at 0.5 hr with dose of 100 mg/kg; 0/8= No of animals exhibiting toxicity /No of animals tested; format: organism-based; design: dose 100 mg/kg; settings: in vivo, ip
Mus musculus [6] = experiment: Anti convulsant activity administered intra peritoneally to mouse for subcutaneous metrazol test at 4 hr after the drug administered with dose of 100 mg/kg; 0/1= No of animals protected /No of animals tested; format: functional
Mus musculus [7] = experiment: Anti convulsant activity administered intra peritoneally to mouse at maximal electroshock test at 0.5 hr after the drug administered with dose of 300 mg/kg; 1/1= No of animals protected /No of animals tested; format: functional
Mus musculus [8] = experiment: Anti convulsant activity administered intra peritoneally to mouse for toxicity at 4 hr with dose of 30 mg/kg; 0/3= No of animals exhibiting toxicity /No of animals tested; format: functional
Mus musculus [9] = experiment: Anti convulsant activity administered intra peritoneally to mouse for subcutaneous metrazol test at 4 hr with dose of 300 mg/kg; 0/1= No of animals protected /No of animals tested; format: functional
[10] = Anti convulsant activity administered intra peritoneally to mouse for toxicity at 0.5 hr with dose of 300 mg/kg; 2/4= No of animals exhibiting toxicity /No of animals tested; format: organism-based; design: dose 300 mg/kg; settings: in vivo, ip
Mus musculus [11] = experiment: Anti convulsant activity administered intra peritoneally to mouse at maximal electroshock test at 0.5 h after the drug administered with dose of 30 mg/kg; 0/1= No of animals protected /No of animals tested; format: functional
[12] = Anti convulsant activity administered intra peritoneally to mouse for toxicity at 4 hr with dose of 30 mg/kg; 0/2= No of animals exhibiting toxicity /No of animals tested; format: organism-based; design: dose 30 mg/kg; settings: in vivo, ip
[13] = Anti convulsant activity administered intra peritoneally to mouse for toxicity at 4 hr with dose of 100 mg/kg; 1/4= No of animals exhibiting toxicity /No of animals tested; format: organism-based; design: dose 100 mg/kg; settings: in vivo, ip
Rattus norvegicus [14] = experiment: Anticonvulsant activity after oral administration of 30 mg/kg dose after 4 hr in rats; + means 25% of the animals protected; format: functional, organism-based; design: dose 30 mg/kg
Outline: (§1)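 Oral dosing of rats at a single dose, compound dissolved or suspended in 0.5% methylcellulose. Protection in the MES or scMet test checked 15 min, 30 min, 1 h, 2 h and 4 h after dosing. Scored as 25/50/75/100% of animals protected (+ to ++++), – for none.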

Mus musculus [15] = experiment: Anti convulsant activity administered intra peritoneally to mouse at maximal electroshock test at 4 hr after the drug administered with dose of 30 mg/kg; 0/1= No of animals protected /No of animals tested; format: functional
[16] = Anti convulsant activity administered intra peritoneally to mouse for toxicity at 0.5 hr with dose of 30 mg/kg; 0/4= No of animals exhibiting toxicity /No of animals tested; format: organism-based; design: dose 30 mg/kg; settings: in vivo, ip
[17] = Anti convulsant activity administered intra peritoneally to mouse for toxicity at 4 hr with dose of 300 mg/kg; 1/4= No of animals exhibiting toxicity /No of animals tested; format: organism-based; design: dose 300 mg/kg; settings: in vivo, ip
[18] = Anti convulsant activity administered intra peritoneally to mouse for toxicity at 0.5 hr with dose of 100 mg/kg; 7/8= No of animals exhibiting toxicity /No of animals tested; format: organism-based; design: dose 100 mg/kg; settings: in vivo, ip
Mus musculus [19] = experiment: Anti convulsant activity administered intra peritoneally to mouse for toxicity at 4 hr with dose of 30 mg/kg; 1/3= No of animals exhibiting toxicity /No of animals tested; format: functional
Mus musculus [20] = experiment: Anti convulsant activity administered intra peritoneally to mouse at maximal electroshock test at 4 hr after the drug administered with dose of 300 mg/kg; 1/1= No of animals protected /No of animals tested; format: functional
[21] = Anti convulsant activity administered intra peritoneally to mouse for toxicity at 4 hr with dose of 300 mg/kg; 2/2= No of animals exhibiting toxicity /No of animals tested; format: organism-based; design: dose 300 mg/kg; settings: in vivo, ip
[22] = Anti convulsant activity administered intra peritoneally to mouse for toxicity at 0.5 hr with dose of 300 mg/kg; 4/4= No of animals exhibiting toxicity /No of animals tested; format: organism-based; design: dose 300 mg/kg; settings: in vivo, ip
[23] = Anti convulsant activity administered intra peritoneally to mouse for toxicity at 4 hr with dose of 100 mg/kg; 4/4= No of animals exhibiting toxicity /No of animals tested; format: organism-based; design: dose 100 mg/kg; settings: in vivo, ip
Rattus norvegicus [24] = experiment: Toxicity after oral administration of 100 mg/kg dose in rats; + means 25% of the […]; format: functional, organism-based; design: dose 100 mg/kg
Outline: (§2)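 Rats dosed orally with compound dissolved or suspended in 0.5% methylcellulose (0.04 mL per 10 g body weight). Anticonvulsant protection (MES or scMet) and toxicity scored at 15 min, 30 min, 1 h, 2 h and 4 h after dosing. Graded in steps of 25% of animals protected or showing toxicity.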

Mus musculus [25] = experiment: Anti convulsant activity administered intra peritoneally to mouse at maximal electroshock test at 0.5 hr after the drug administered with dose of 100 mg/kg; 0/3= No of animals protected /No of animals tested; format: functional
[26] = Anticonvulsant activity after oral administration of 100 mg/kg dose after 30 min in rats; ++ means 50% of the animals protected; format: organism-based; design: dose 100 mg/kg, route oral; settings: rat, in vivo, 0.5 h; outline: as §1
Mus musculus [27] = experiment: Anti convulsant activity administered intra peritoneally to mouse at maximal electroshock test at 0.5 h after the drug administered with dose of 300 mg/kg; 0/1= No of animals protected /No of animals tested; format: functional
Mus musculus [28] = experiment: Anti convulsant activity administered intra peritoneally to mouse at maximal electroshock test at 4 hr after the drug administered with dose of 300 mg/kg; 0/1= No of animals protected /No of animals tested; format: functional
Rattus norvegicus [29] = experiment: Anticonvulsant activity after oral administration of 100 mg/kg dose after 1 hr in rats; + means 25% of the animals protected; format: functional, organism-based; design: dose 100 mg/kg; outline: as §1
Rattus norvegicus [30] = experiment: Anticonvulsant activity after oral administration of 100 mg/kg dose after 4 hr in rats; +means 25% of the animals protected; format: functional, organism-based; design: dose 100 mg/kg; outline: as §1
[31] = Anti convulsant activity administered intra peritoneally to mouse for toxicity at 4 hr with dose of 300 mg/kg; 0/2= No of animals exhibiting toxicity /No of animals tested; format: organism-based; design: dose 300 mg/kg; settings: in vivo, ip
[32] = Toxicity after oral administration of 100 mg/kg dose in rats; + means 25% of the animals exhibit toxicity; format: organism-based; design: dose 100 mg/kg, route oral; settings: rat, in vivo; outline: as §2
Mus musculus [33] = experiment: Anti convulsant activity administered intra peritoneally to mouse for subcutaneous metrazol test at 0.5 hr with dose of 100 mg/kg; 0/1= No of animals protected /No of animals tested; format: functional
[34] = Quantitative Anticonvulsant activity administered intraperitoneally to mouse for toxicity; settings: in vivo, ip
Outline: (§3)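 Mice dosed intraperitoneally with compound dissolved or suspended in 0.5% methylcellulose (0.01 mL per gram body weight). […] Protective index calculated as TD50/ED50 for each seizure test.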

Mus musculus [35] = experiment: Quantitative Anticonvulsant activity administered intraperitoneally to mouse for protective index in subcutaneous metrazol test; format: functional; outline: as §3
[36] = Anti convulsant activity administered intra peritoneally to mouse for toxicity at 4 hr with dose of 100 mg/kg; 0/4= No of animals exhibiting toxicity /No of animals tested; format: organism-based; design: dose 100 mg/kg; settings: in vivo, ip
Rattus norvegicus [37] = experiment: Quantitative Anticonvulsant activity administered orally to rat for protective index in subcutaneous metrazol test; format: functional
Outline: (§4)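 Oral dosing in rats with compound dissolved or suspended in 0.5% methylcellulose (0.04 mL per 10 g body weight). […] Protective index taken as TD50/ED50 for each test.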

Rattus norvegicus [38] = experiment: Quantitative Anticonvulsant activity administered orally to rat for subcutaneous metrazol test; format: functional; outline: as §4
Rattus norvegicus [39] = experiment: Anticonvulsant activity after oral administration of 50 mg/kg dose after 15 min in rats; ++++means 100% of the animals protected; format: functional, organism-based; design: dose 50 mg/kg; outline: as §1
Rattus norvegicus [40] = experiment: Quantitative Anticonvulsant activity administered orally to rat for protective index in maximal electro shock test;TD50/ED50; format: functional; outline: as §4
Mus musculus [41] = experiment: Anti convulsant activity administered intra peritoneally to mouse for toxicity at 4 hr with dose of 30 mg/kg; 2/3= No of animals exhibiting toxicity /No of animals tested; format: functional
Rattus norvegicus [42] = experiment: Anticonvulsant activity after oral administration of 50 mg/kg dose after 30 min in rats; +++ means 75% of the animals protected; format: functional, organism-based; design: dose 50 mg/kg; outline: as §2
Mus musculus [43] = experiment: Quantitative Anticonvulsant activity administered intraperitoneally to mouse for subcutaneous metrazol test; format: functional; outline: as §3
Mus musculus [44] = experiment: Quantitative Anticonvulsant activity administered intraperitoneally to mouse for protective index in maximal electro shock test;TD50/ED50; format: functional; outline: as §3
Mus musculus [45] = experiment: Anti convulsant activity administered intra peritoneally to mouse for subcutaneous metrazol test at 4 hr with dose of 300 mg/kg; 1/1= No of animals protected /No of animals tested; format: functional
Rattus norvegicus [46] = experiment: Quantitative Anticonvulsant activity administered orally to rat at maximal electro shock test; the interval in parenthesis stands for 95% confidence interval; format: functional; settings: po; outline: as §4
Rattus norvegicus [47] = experiment: Quantitative Anticonvulsant activity administered orally to rat for toxicity; format: functional; settings: po; outline: as §4
Rattus norvegicus [48] = experiment: Anticonvulsant activity after oral administration of 30 mg/kg dose after 30 min in rats; ++ means 50% animals protected; format: functional, organism-based; design: dose 30 mg/kg; outline: as §1
Mus musculus [49] = experiment: Anti convulsant activity administered intra peritoneally to mouse for subcutaneous metrazol test at 0.5 hr with dose of 300 mg/kg; 1/1= No of animals protected /No of animals tested; format: functional
Rattus norvegicus [50] = experiment: Anticonvulsant activity after oral administration of 30 mg/kg dose after 1 hr in rats; ++means 50% animals protected; format: functional, organism-based; design: dose 30 mg/kg; outline: as §1
[51] = Anti convulsant activity administered intra peritoneally to mouse for toxicity at 4 hr with dose of 300 mg/kg; 1/2= No of animals exhibiting toxicity /No of animals tested; format: organism-based; design: dose 300 mg/kg; settings: in vivo, ip

Structure (SMILES)	Activity (Mus musculus [1])	Activity (Mus musculus [2])	Activity (Mus musculus [3])	Activity (Mus musculus [4])	Toxicity [5]	Activity (Mus musculus [6])	Activity (Mus musculus [7])	Activity (Mus musculus [9])	Activity (Mus musculus [11])	Toxicity [12]	Toxicity [13]	Activity (Mus musculus [15])	Toxicity [16]	Toxicity [18]	Toxicity [22]	Activity (Mus musculus [28])	Activity (Rattus norvegicus [29])	other results
CC1(C)C(C(=O)NN)C1(C)C	0	0	0	0	0	0	1	0	0	0	1	0	0					Activity (Mus musculus [8]): 0; Toxicity [10]: 2; Activity (Rattus norvegicus [14]): 25% of the animals protected; Toxicity [17]: 1
CC1(C)C(C(=O)N=C(N)N)C1(C)C	0	0	0				1		0	0		0	0	7	4			Activity (Mus musculus [19]): 1; Activity (Mus musculus [20]): 1; Toxicity [21]: 2; Toxicity [23]: 4
CCN(CCO)C(=O)C1C(C)(C)C1(C)C	0	0	0	0		0		0	0	0	1	0	0	7	4	0	25% of the animals protected	Toxicity (Rattus norvegicus [24]): 25% of the animals exhibit toxicity; Activity (Mus musculus [25]): 0; Activity [26]: 25% of the animals protected; Activity (Mus musculus [27]): 0; Activity (Rattus norvegicus [30]): 25% of the animals protected; Toxicity [31]: 0; Toxicity [32]: 25% of the animals exhibit toxicity; Activity (Mus musculus [33]): 0
CONC(=O)C1C(C)(C)C1(C)C	0	0	0		0	0	1		0	0		0	0		4	0	25% of the animals protected	TD50 [34]: 116 mg/kg; Anticonvulsant (Mus musculus [35]): 2.2; Toxicity [36]: 0; Activity (Rattus norvegicus [37]): 9.5; ED50 (Rattus norvegicus [38]): 35 mg/kg; Anticonvulsant Activity (Rattus norvegicus [39]): 100% of the animals protected; Ratio (Rattus norvegicus [40]): 3.1; Activity (Mus musculus [41]): 2; Activity (Rattus norvegicus [42]): 25% of the animals protected; ED50 (Mus musculus [43]): 74 mg/kg; Ratio (Mus musculus [44]): 1.4 mg/kg; Activity (Mus musculus [45]): 1; ED50 (Rattus norvegicus [46]): 108 mg/kg; ED50 (Rattus norvegicus [47]): 333 mg/kg; Activity (Rattus norvegicus [48]): 25% of the animals protected; Activity (Mus musculus [49]): 1; Activity (Rattus norvegicus [50]): 25% of the animals protected; Toxicity [51]: 1
